Measured values reported in ChEMBL document CHEMBL5104202, “Structure-Uptake Relationship Studies of Oxazolidinones in Gram-Negative ESKAPE Pathogens” (J Med Chem, 2022).
Converted amounts (≈) assume the structure as drawn.

How the values were obtained:
Escherichia coli [1] = test: Antibacterial activity against Escherichia coli SQ110 DTC G2032A incubated for 24 hrs by twofold serial dilution method; type: functional
Summary of the method: (§1)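 E. coli SQDTC (TolC-deficient, single rRNA operon) carrying LZD-resistant 23S rRNA substitutions. Compounds come from 10 mM DMSO stocks and are twofold serially diluted in 96-well plates.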

Acinetobacter baumannii [2] = test: Antibacterial activity against multidrug resistant Acinetobacter baumannii AYE assessed as inhibition of bacterial growth incubated for 24 hrs in MHI medium by twofold serial dilution method; type: functional
Pseudomonas aeruginosa [3] = test: Antibacterial activity against efflux pump lacking Pseudomonas aeruginosa assessed as inhibition of bacterial growth; type: functional, organism-based
Escherichia coli [4] = test: Antibacterial activity against efflux pump lacking/recombinant OM pore producing Escherichia coli incubated for 24 hrs by twofold serial dilution method; type: functional
Summary of the method: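 E. coli efflux-knockout/hyperporinated strain grown in M9 medium with 50 mM MOPS (pH 7.2) and 0.2% xylose. OM pore induced with 0.1% arabinose. Compounds come from 10 mM DMSO stocks and are twofold serially diluted in 96-well plates.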

Acinetobacter baumannii [5] = test: Antibacterial activity against wild type Acinetobacter baumannii assessed as inhibition of bacterial growth; type: functional, organism-based
Acinetobacter baumannii [6] = test: Antibacterial activity against recombinant OM pore producing Acinetobacter baumannii assessed as inhibition of bacterial growth; type: functional, organism-based
Escherichia coli [7] = test: Antibacterial activity against Escherichia coli SQ110 DTC C2610A incubated for 24 hrs by twofold serial dilution method; type: functional; summary of the method: as §1
Escherichia coli [8] = test: Antibacterial activity against efflux pump lacking/recombinant OM pore producing Escherichia coli assessed as inhibition of bacterial growth; type: functional, organism-based
Escherichia coli [9] = test: Antibacterial activity against recombinant OM pore producing Escherichia coli assessed as inhibition of bacterial growth; type: functional, organism-based
Pseudomonas aeruginosa [10] = test: Antibacterial activity against recombinant OM pore producing Pseudomonas aeruginosa assessed as inhibition of bacterial growth; type: functional, organism-based
Pseudomonas aeruginosa [11] = test: Antibacterial activity against multidrug resistant Pseudomonas aeruginosa BAA 2109 assessed as inhibition of bacterial growth incubated for 24 hrs in […] medium by twofold serial dilution method; type: functional
Pseudomonas aeruginosa [12] = test: Antibacterial activity against efflux pump lacking/recombinant OM pore producing Pseudomonas aeruginosa incubated for 24 hrs by twofold serial dilution method; type: functional
Summary of the method: (§2)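 MICs by twofold serial dilution in 96-well plates from 10 mM DMSO stocks. Cultures grown in the indicated media; for E. coli, A. baumannii and P. aeruginosa, inducers were 0.1% arabinose, 1% arabinose and 0.1 mM IPTG respectively.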

Acinetobacter baumannii [13] = test: Antibacterial activity against multidrug resistant Acinetobacter baumannii Ab5075 assessed as inhibition of bacterial growth incubated for 24 hrs in M9-MOPS medium by twofold serial dilution method; type: functional
Klebsiella aerogenes [14] = test: Antibacterial activity against multidrug resistant Klebsiella aerogenes ATCC13048 assessed as inhibition of bacterial growth incubated for 24 hrs in M9-MOPS medium by twofold serial dilution method; type: functional
Pseudomonas aeruginosa [15] = test: Antibacterial activity against multidrug resistant Pseudomonas aeruginosa BAA 2108 assessed as inhibition of bacterial growth incubated for 24 hrs in M9-MOPS medium by twofold serial dilution method; type: functional
Acinetobacter baumannii [16] = test: Antibacterial activity against efflux pump lacking/recombinant OM pore producing Acinetobacter baumannii assessed as inhibition of bacterial growth; type: functional, organism-based
Pseudomonas aeruginosa [17] = test: Antibacterial activity against multidrug resistant Pseudomonas aeruginosa BAA 2109 assessed as inhibition of bacterial growth incubated for 24 hrs in MHI medium by twofold serial dilution method; type: functional
Klebsiella pneumoniae [18] = test: Antibacterial activity against multidrug resistant Klebsiella pneumoniae ATCC13883 assessed as inhibition of bacterial growth incubated for 24 hrs in MHI medium by twofold serial dilution method; type: functional
Escherichia coli [19] = test: Antibacterial activity against Escherichia coli SQ110 incubated for 24 hrs by twofold serial dilution method; type: functional; summary of the method: as §2
Pseudomonas aeruginosa [20] = test: Antibacterial activity against wild type Pseudomonas aeruginosa assessed as inhibition of bacterial growth; type: functional, organism-based
Klebsiella aerogenes [21] = test: Antibacterial activity against multidrug resistant Klebsiella […] assessed as inhibition of bacterial growth incubated for 24 hrs in MHI medium by twofold serial dilution method; type: functional
Pseudomonas aeruginosa [22] = test: Antibacterial activity against multidrug resistant Pseudomonas aeruginosa BAA 2108 assessed as inhibition of bacterial growth incubated for 24 hrs in MHI medium by twofold serial dilution method; type: functional
Klebsiella pneumoniae [23] = test: Antibacterial activity against multidrug resistant Klebsiella pneumoniae ATCC43816 assessed as inhibition of bacterial growth incubated for 24 hrs in MHI medium by twofold serial dilution method; type: functional
Escherichia coli [24] = test: Antibacterial activity against efflux pump lacking Escherichia coli assessed as inhibition of bacterial growth; type: functional, organism-based
Escherichia coli [25] = test: Antibacterial activity against Escherichia coli SQ110 DTC incubated for 24 hrs by twofold serial dilution method; type: functional; summary of the method: as §2
Staphylococcus aureus = test: Antibacterial activity against Staphylococcus aureus ATCC 25923 incubated for 24 hrs by twofold serial dilution method; type: functional; summary of the method: as §2
Acinetobacter baumannii [26] = test: Antibacterial activity against efflux pump lacking Acinetobacter baumannii assessed as inhibition of bacterial growth; type: functional, organism-based
Acinetobacter baumannii [27] = test: Antibacterial activity against efflux pump lacking/recombinant OM pore producing Acinetobacter baumannii incubated for 24 hrs by twofold serial dilution method; type: functional; summary of the method: as §2
Acinetobacter baumannii [28] = test: Antibacterial activity against multidrug resistant Acinetobacter baumannii AYE assessed as inhibition of bacterial growth incubated for 24 hrs in M9-MOPS medium by twofold serial dilution method; type: functional
Escherichia coli [29] = test: Antibacterial activity against wild type Escherichia coli assessed as inhibition of bacterial growth; type: functional, organism-based
Pseudomonas aeruginosa [30] = test: Antibacterial activity against efflux pump lacking/recombinant OM pore producing Pseudomonas aeruginosa assessed as inhibition of bacterial growth; type: functional, organism-based
Klebsiella pneumoniae [31] = test: Antibacterial activity against multidrug resistant Klebsiella pneumoniae ATCC13883 assessed as inhibition of bacterial growth incubated for 24 hrs in M9-MOPS medium by twofold serial dilution method; type: functional
Acinetobacter baumannii [32] = test: Antibacterial activity against multidrug resistant Acinetobacter baumannii Ab5075 assessed as inhibition of bacterial growth incubated for 24 hrs in MHI medium by twofold serial dilution method; type: functional
Klebsiella pneumoniae [33] = test: Antibacterial activity against multidrug resistant Klebsiella pneumoniae ATCC43816 assessed as inhibition of bacterial growth incubated for 24 hrs in M9-MOPS medium by twofold serial dilution method; type: functional
Klebsiella pneumoniae [34] = test: Antibacterial activity against multidrug resistant Klebsiella pneumoniae ATCC43816 assessed as inhibition of bacterial growth incubated for 24 hrs in MHI medium by twofold serial dilution method; settings: ATCC43816, 24 h

O=C1O[C@@H](CO)CN1c1ccc(-c2ccncc2)c(F)c1
MIC (Escherichia coli [1]): 25 µM (≈ 7.21 µg/mL)
MIC (Acinetobacter baumannii [2]): > 200 µM
IC50 (Pseudomonas aeruginosa [3]): 8.1 µM
MIC (Escherichia coli [4]): 6.25 µM
IC50 (Acinetobacter baumannii [5]): 16.5 µM
IC50 (Acinetobacter baumannii [6]): 16.5 µM
MIC (Escherichia coli [7]): 6.25 µM (≈ 1.8 µg/mL)
IC50 (Escherichia coli [8]): 1.3 µM
IC50 (Escherichia coli [9]): 5.6 µM
IC50 (Pseudomonas aeruginosa [10]): 48.2 µM
MIC (Pseudomonas aeruginosa [11]): > 200 µM
MIC (Pseudomonas aeruginosa [12]): 3.12 µM
MIC (Acinetobacter baumannii [13]): 100 µM (≈ 28.8 µg/mL)
MIC (Klebsiella aerogenes [14]): 200 µM (≈ 57.7 µg/mL)
MIC (Pseudomonas aeruginosa [15]): ≥ 200 µM
IC50 (Acinetobacter baumannii [16]): 1.4 µM
MIC (Pseudomonas aeruginosa [17]): > 200 µM
MIC (Klebsiella pneumoniae [18]): 200 µM (≈ 57.7 µg/mL)
MIC (Escherichia coli [19]): > 100 µM
IC50 (Pseudomonas aeruginosa [20]): 44.2 µM
MIC (Klebsiella aerogenes [21]): 200 µM (≈ 57.7 µg/mL)
MIC (Pseudomonas aeruginosa [22]): ≥ 200 µM
MIC (Klebsiella pneumoniae [23]): > 200 µM
IC50 (Escherichia coli [24]): 0.8 µM
MIC (Escherichia coli [25]): 6.25 µM (≈ 1.8 µg/mL)
MIC (Staphylococcus aureus): 1.56 µM (≈ 0.45 µg/mL)
IC50 (Acinetobacter baumannii [26]): 1.4 µM
MIC (Acinetobacter baumannii [27]): 6.25 µM
MIC (Acinetobacter baumannii [28]): 100 µM (≈ 28.8 µg/mL)
IC50 (Escherichia coli [29]): 44.3 µM
IC50 (Pseudomonas aeruginosa [30]): 2.9 µM
MIC (Klebsiella pneumoniae [31]): 100 µM (≈ 28.8 µg/mL)
MIC (Acinetobacter baumannii [32]): > 200 µM
MIC (Klebsiella pneumoniae [33]): 200 µM (≈ 57.7 µg/mL)

NCc1ccc(-c2ccc(N3C[C@H](CO)OC3=O)cc2F)cc1O
MIC (Escherichia coli [1]): 100 µM (≈ 33.2 µg/mL)
MIC (Acinetobacter baumannii [2]): > 200 µM
IC50 (Pseudomonas aeruginosa [3]): 2.2 µM
MIC (Escherichia coli [4]): 50 µM
IC50 (Acinetobacter baumannii [5]): 37.6 µM
IC50 (Acinetobacter baumannii [6]): 37.6 µM
MIC (Escherichia coli [7]): 50 µM (≈ 16.6 µg/mL)
IC50 (Escherichia coli [8]): 10.3 µM
IC50 (Escherichia coli [9]): 23.3 µM
IC50 (Pseudomonas aeruginosa [10]): 40.8 µM
MIC (Pseudomonas aeruginosa [11]): > 200 µM
MIC (Pseudomonas aeruginosa [12]): 6.25 µM
MIC (Acinetobacter baumannii [13]): > 200 µM
MIC (Klebsiella aerogenes [14]): 12.5 µM (≈ 4.15 µg/mL)
MIC (Pseudomonas aeruginosa [15]): > 200 µM
IC50 (Acinetobacter baumannii [16]): 15.4 µM
MIC (Pseudomonas aeruginosa [17]): > 200 µM
MIC (Klebsiella pneumoniae [18]): > 200 µM
MIC (Escherichia coli [19]): > 100 µM
IC50 (Pseudomonas aeruginosa [20]): 55.9 µM
MIC (Klebsiella aerogenes [21]): 200 µM (≈ 66.5 µg/mL)
MIC (Pseudomonas aeruginosa [22]): > 200 µM
MIC (Klebsiella pneumoniae [23]): > 200 µM
IC50 (Escherichia coli [24]): 10 µM
MIC (Escherichia coli [25]): 25 µM (≈ 8.31 µg/mL)
IC50 (Acinetobacter baumannii [26]): 15.4 µM
MIC (Acinetobacter baumannii [27]): 25 µM
MIC (Acinetobacter baumannii [28]): > 200 µM
IC50 (Escherichia coli [29]): 66.1 µM
IC50 (Pseudomonas aeruginosa [30]): 0.2 µM
MIC (Klebsiella pneumoniae [31]): 50 µM (≈ 16.6 µg/mL)
MIC (Acinetobacter baumannii [32]): > 200 µM
MIC (Klebsiella pneumoniae [33]): 100 µM (≈ 33.2 µg/mL)

NCc1ccc(-c2ccc(N3C[C@H](CO)OC3=O)cc2F)cc1
MIC (Escherichia coli [1]): 100 µM (≈ 31.6 µg/mL)
MIC (Acinetobacter baumannii [2]): > 200 µM
IC50 (Pseudomonas aeruginosa [3]): 3.3 µM
MIC (Escherichia coli [4]): > 100 µM
IC50 (Acinetobacter baumannii [5]): 54.5 µM
IC50 (Acinetobacter baumannii [6]): 14.3 µM
MIC (Escherichia coli [7]): 50 µM (≈ 15.8 µg/mL)
IC50 (Escherichia coli [8]): 2.6 µM
IC50 (Escherichia coli [9]): 2.6 µM
IC50 (Pseudomonas aeruginosa [10]): 26.3 µM
MIC (Pseudomonas aeruginosa [11]): > 200 µM
MIC (Pseudomonas aeruginosa [12]): 12.5 µM
MIC (Acinetobacter baumannii [13]): > 200 µM
MIC (Klebsiella aerogenes [14]): 100 µM (≈ 31.6 µg/mL)
MIC (Pseudomonas aeruginosa [15]): > 200 µM
IC50 (Acinetobacter baumannii [16]): 8.2 µM
MIC (Pseudomonas aeruginosa [17]): > 200 µM
MIC (Klebsiella pneumoniae [18]): > 200 µM
MIC (Escherichia coli [19]): > 100 µM
IC50 (Pseudomonas aeruginosa [20]): 23 µM
MIC (Klebsiella pneumoniae [34]): > 200 µM
MIC (Pseudomonas aeruginosa [22]): > 200 µM
MIC (Klebsiella pneumoniae [23]): > 200 µM
IC50 (Escherichia coli [24]): 1.7 µM
MIC (Escherichia coli [25]): 50 µM (≈ 15.8 µg/mL)
MIC (Staphylococcus aureus): 6.25 µM (≈ 1.98 µg/mL)
IC50 (Acinetobacter baumannii [26]): 17.7 µM
MIC (Acinetobacter baumannii [27]): 25 µM
MIC (Acinetobacter baumannii [28]): > 200 µM
IC50 (Escherichia coli [29]): 18.1 µM
IC50 (Pseudomonas aeruginosa [30]): 8.1 µM
MIC (Klebsiella pneumoniae [31]): 100 µM (≈ 31.6 µg/mL)
MIC (Acinetobacter baumannii [32]): > 200 µM
MIC (Klebsiella pneumoniae [33]): 200 µM (≈ 63.3 µg/mL)

O=C1O[C@@H](CO)CN1c1ccc(-c2ccc(OC(F)(F)F)cc2)c(F)c1
MIC (Escherichia coli [1]): > 100 µM
IC50 (Pseudomonas aeruginosa [3]): 18.6 µM
MIC (Escherichia coli [4]): > 100 µM
IC50 (Acinetobacter baumannii [5]): > 100 µM
IC50 (Acinetobacter baumannii [6]): 25.6 µM
MIC (Escherichia coli [7]): > 100 µM
IC50 (Escherichia coli [8]): 18.8 µM
IC50 (Escherichia coli [9]): 76.9 µM
IC50 (Pseudomonas aeruginosa [10]): > 100 µM
MIC (Pseudomonas aeruginosa [12]): > 100 µM
IC50 (Acinetobacter baumannii [16]): 6.4 µM
MIC (Escherichia coli [19]): > 100 µM
IC50 (Pseudomonas aeruginosa [20]): > 100 µM
IC50 (Escherichia coli [24]): 17.2 µM
MIC (Escherichia coli [25]): 100 µM (≈ 37.1 µg/mL)
MIC (Staphylococcus aureus): 6.25 µM (≈ 2.32 µg/mL)
IC50 (Acinetobacter baumannii [26]): 16.3 µM
MIC (Acinetobacter baumannii [27]): 25 µM
IC50 (Escherichia coli [29]): > 100 µM
IC50 (Pseudomonas aeruginosa [30]): 3.1 µM
